ChEMBL document CHEMBL5724801, “EUbOPEN Chemogenomics Library - Multiplex” (2024)
Where “and” joins values, the source holds several entries; their conditions need not be identical. Equal values may be shown once.

Tested on: HEK-293T
Test: Multiplex assay against HEK293T
Type: toxicity, cell-based
Details: human
Procedure, shortened: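 Live cells were stained at seeding with Hoechst33342, BioTracker Green Microtubule Cytoskeleton Dye, MitoTracker Red and Annexin V Alexa Fluor 680, then imaged on a CQ1 microscope at 37°C and 5% CO2 after compound addition. CellPathfinder machine-learning gating split cells into Hoechst high-intensity objects or normal cells. Normal cells were split into healthy, pyknosed or fragmented nuclei, and pyknosed cells into mitotic or apoptotic. Tubulin, mitochondrial-mass and membrane-permeability phenotypes are per cents of healthy-nucleus cells.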

[1] = 12 h, 1 µM, compound concentration 1 uM
[2] = 12 h, 10 µM, compound concentration 10 uM
[3] = 24 h, 1 µM, compound concentration 1 uM
[4] = 24 h, 10 µM, compound concentration 10 uM
[5] = 48 h, 1 µM, compound concentration 1 uM
[6] = 48 h, 10 µM, compound concentration 10 uM

SMILES: CN1CCN2c3ncccc3Cc3ccccc3C2C1 (configuration not stated) [MIRTAZAPINE]
- Population Apoptotic (%) [1]: 58% and 51%
- Population Fragmented Nuclei (%) [1]: 4% and 3%
- Population Healthy Nuclei (%) [1]: 88% and 79%
- Population Hoechst High Intensity Objects (%) [1]: 5% and 7%
- Population Membrane Permeable-Phenotype (%) [1]: 0%
- Population Mitochondria Different-Phenotype (%) [1]: 41% and 68%
- Population Mitotic Cells (%) [1]: 41% and 48%
- Population Normal (%) [1]: 94% and 92%
- Population Pyknosed Nuclei (%) [1]: 7% and 17%
- Population Tubulin-Different-Phenotype (%) [1]: 22% and 21%
- Total Cell Count [1]: 402 and 329
- Population Apoptotic (%) [2]: 45% and 47%
- Population Fragmented Nuclei (%) [2]: 9% and 5%
- Population Healthy Nuclei (%) [2]: 75% and 79%
- Population Hoechst High Intensity Objects (%) [2]: 6%
- Population Membrane Permeable-Phenotype (%) [2]: 0% and 1%
- Population Mitochondria Different-Phenotype (%) [2]: 49% and 64%
- Population Mitotic Cells (%) [2]: 54% and 52%
- Population Normal (%) [2]: 93%
- Population Pyknosed Nuclei (%) [2]: 15%
- Population Tubulin-Different-Phenotype (%) [2]: 43% and 36%
- Total Cell Count [2]: 228 and 240
- Population Apoptotic (%) [3]: 33% and 42%
- Population Fragmented Nuclei (%) [3]: 9% and 6%
- Population Healthy Nuclei (%) [3]: 80% and 79%
- Population Hoechst High Intensity Objects (%) [3]: 3% and 6%
- Population Membrane Permeable-Phenotype (%) [3]: 0%
- Population Mitochondria Different-Phenotype (%) [3]: 35% and 47%
- Population Mitotic Cells (%) [3]: 66% and 57%
- Population Normal (%) [3]: 97% and 93%
- Population Pyknosed Nuclei (%) [3]: 10% and 14%
- Population Tubulin-Different-Phenotype (%) [3]: 18% and 17%
- Total Cell Count [3]: 601 and 373
- Population Apoptotic (%) [4]: 44% and 32%
- Population Fragmented Nuclei (%) [4]: 9% and 5%
- Population Healthy Nuclei (%) [4]: 78% and 80%
- Population Hoechst High Intensity Objects (%) [4]: 3% and 5%
- Population Membrane Permeable-Phenotype (%) [4]: 0%
- Population Mitochondria Different-Phenotype (%) [4]: 40% and 44%
- Population Mitotic Cells (%) [4]: 55% and 67%
- Population Normal (%) [4]: 96% and 94%
- Population Pyknosed Nuclei (%) [4]: 12% and 13%
- Population Tubulin-Different-Phenotype (%) [4]: 28% and 18%
- Total Cell Count [4]: 274 and 314
- Population Apoptotic (%) [5]: 23% and 44%
- Population Fragmented Nuclei (%) [5]: 11% and 13%
- Population Healthy Nuclei (%) [5]: 82% and 80%
- Population Hoechst High Intensity Objects (%) [5]: 2% and 3%
- Population Membrane Permeable-Phenotype (%) [5]: 1% and 0%
- Population Mitochondria Different-Phenotype (%) [5]: 19% and 21%
- Population Mitotic Cells (%) [5]: 76% and 55%
- Population Normal (%) [5]: 97% and 96%
- Population Pyknosed Nuclei (%) [5]: 6%
- Population Tubulin-Different-Phenotype (%) [5]: 13% and 9%
- Total Cell Count [5]: 885 and 562
- Population Apoptotic (%) [6]: 31% and 30%
- Population Fragmented Nuclei (%) [6]: 14% and 11%
- Population Healthy Nuclei (%) [6]: 74% and 81%
- Population Hoechst High Intensity Objects (%) [6]: 2% and 3%
- Population Membrane Permeable-Phenotype (%) [6]: 0%
- Population Mitochondria Different-Phenotype (%) [6]: 36% and 30%
- Population Mitotic Cells (%) [6]: 68% and 69%
- Population Normal (%) [6]: 97% and 96%
- Population Pyknosed Nuclei (%) [6]: 10% and 7%
- Population Tubulin-Different-Phenotype (%) [6]: 20% and 12%
- Total Cell Count [6]: 390 and 521

SMILES: O=C(O)c1cc2ccccc2c(Cc2c(O)c(C(=O)O)cc3ccccc23)c1O [PAMOIC ACID]
- Population Apoptotic (%) [1]: 30% and 58%
- Population Fragmented Nuclei (%) [1]: 9% and 7%
- Population Healthy Nuclei (%) [1]: 77%
- Population Hoechst High Intensity Objects (%) [1]: 7% and 6%
- Population Membrane Permeable-Phenotype (%) [1]: 0%
- Population Mitochondria Different-Phenotype (%) [1]: 38% and 60%
- Population Mitotic Cells (%) [1]: 69% and 41%
- Population Normal (%) [1]: 92% and 93%
- Population Pyknosed Nuclei (%) [1]: 12% and 15%
- Population Tubulin-Different-Phenotype (%) [1]: 23% and 21%
- Total Cell Count [1]: 432 and 303
- Population Apoptotic (%) [2]: 34% and 52%
- Population Fragmented Nuclei (%) [2]: 8% and 4%
- Population Healthy Nuclei (%) [2]: 79% and 81%
- Population Hoechst High Intensity Objects (%) [2]: 8%
- Population Membrane Permeable-Phenotype (%) [2]: 0%
- Population Mitochondria Different-Phenotype (%) [2]: 44% and 55%
- Population Mitotic Cells (%) [2]: 65% and 47%
- Population Normal (%) [2]: 91%
- Population Pyknosed Nuclei (%) [2]: 12% and 13%
- Population Tubulin-Different-Phenotype (%) [2]: 34% and 26%
- Total Cell Count [2]: 446 and 275
- Population Apoptotic (%) [3]: 29% and 40%
- Population Fragmented Nuclei (%) [3]: 8% and 5%
- Population Healthy Nuclei (%) [3]: 78% and 86%
- Population Hoechst High Intensity Objects (%) [3]: 6%
- Population Membrane Permeable-Phenotype (%) [3]: 1% and 0%
- Population Mitochondria Different-Phenotype (%) [3]: 22% and 39%
- Population Mitotic Cells (%) [3]: 70% and 59%
- Population Normal (%) [3]: 93%
- Population Pyknosed Nuclei (%) [3]: 12% and 7%
- Population Tubulin-Different-Phenotype (%) [3]: 16%
- Total Cell Count [3]: 559 and 378
- Population Apoptotic (%) [4]: 29% and 41%
- Population Fragmented Nuclei (%) [4]: 9% and 5%
- Population Healthy Nuclei (%) [4]: 75% and 79%
- Population Hoechst High Intensity Objects (%) [4]: 5% and 7%
- Population Membrane Permeable-Phenotype (%) [4]: 0%
- Population Mitochondria Different-Phenotype (%) [4]: 27% and 43%
- Population Mitotic Cells (%) [4]: 70% and 58%
- Population Normal (%) [4]: 94% and 92%
- Population Pyknosed Nuclei (%) [4]: 14% and 15%
- Population Tubulin-Different-Phenotype (%) [4]: 22% and 18%
- Total Cell Count [4]: 592 and 365
- Population Apoptotic (%) [5]: 18% and 48%
- Population Fragmented Nuclei (%) [5]: 11% and 8%
- Population Healthy Nuclei (%) [5]: 81% and 84%
- Population Hoechst High Intensity Objects (%) [5]: 2% and 7%
- Population Membrane Permeable-Phenotype (%) [5]: 1% and 0%
- Population Mitochondria Different-Phenotype (%) [5]: 13% and 27%
- Population Mitotic Cells (%) [5]: 81% and 51%
- Population Normal (%) [5]: 97% and 92%
- Population Pyknosed Nuclei (%) [5]: 7% and 6%
- Population Tubulin-Different-Phenotype (%) [5]: 10% and 11%
- Total Cell Count [5]: 998 and 494
- Population Apoptotic (%) [6]: 24% and 36%
- Population Fragmented Nuclei (%) [6]: 13% and 11%
- Population Healthy Nuclei (%) [6]: 79% and 82%
- Population Hoechst High Intensity Objects (%) [6]: 3% and 7%
- Population Membrane Permeable-Phenotype (%) [6]: 0%
- Population Mitochondria Different-Phenotype (%) [6]: 18% and 27%
- Population Mitotic Cells (%) [6]: 75% and 64%
- Population Normal (%) [6]: 96% and 92%
- Population Pyknosed Nuclei (%) [6]: 7% and 5%
- Population Tubulin-Different-Phenotype (%) [6]: 10% and 12%
- Total Cell Count [6]: 879 and 517
